The source made the active and inactive calls. The calls are words filed in the database; no cut-off is given here.
Experiments:
Pseudomonas aeruginosa [1] = assay: Inhibition of Pseudomonas aeruginosa PA14 biofilm formation after 24 hrs by crystal violet reporter assay; format: functional, organism-based; conditions: PA14, 24 h
Method in brief: (§1)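 Biofilm formation measured by crystal violet reporter assay. Each compound was first screened at 100 µM. Compounds giving >95% inhibition then went to dose-response studies to derive IC50. Values are means of three or more experiments.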

Pseudomonas aeruginosa [2] = assay: Dispersion of Pseudomonas aeruginosa PA14 established biofilm at 100 uM after 24 hrs by crystal violet reporter assay; format: functional, organism-based
Escherichia coli [3] = assay: Inhibition of Escherichia coli biofilm formation after 24 hrs by crystal violet reporter assay; format: functional, organism-based; method in brief: as §1
Pseudomonas aeruginosa [4] = assay: Inhibition of Pseudomonas aeruginosa PA14 biofilm formation at 100 uM after 24 hrs by crystal violet reporter assay; format: functional; conditions: PA14, 24 h; method in brief: as §1
Escherichia coli [5] = assay: Inhibition of Escherichia coli biofilm formation at 100 uM after 24 hrs by crystal violet reporter assay; format: functional; method in brief: as §1
Acinetobacter baumannii [6] = assay: Dispersion of Acinetobacter baumannii established biofilm at 100 uM after 24 hrs by crystal violet reporter assay; format: functional
Acinetobacter baumannii [7] = assay: Inhibition of Acinetobacter baumannii biofilm formation after 24 hrs by crystal violet reporter assay; format: functional, organism-based; method in brief: as §1
Escherichia coli [8] = assay: Toxicity in Escherichia coli assessed as inhibition of planktonic growth at IC50 concentration measured up to 24 hrs; format: organism-based; conditions: in vivo
Escherichia coli [9] = assay: Dispersion of Escherichia coli established biofilm at 50 uM after 24 hrs by crystal violet reporter assay; format: functional
Acinetobacter baumannii [10] = assay: Inhibition of Acinetobacter baumannii biofilm formation at 100 uM after 24 hrs by crystal violet reporter assay; format: functional; method in brief: as §1

## CCCCCCC(=O)Nc1ccc(-c2cnc(N)[nH]2)cc1
Pseudomonas aeruginosa [1]
  IC50: 16.8 µM
Pseudomonas aeruginosa [2]
  Activity: inactive

## CCCCCc1ccc(C(=O)Nc2cccc(-c3cnc(N)[nH]3)c2)cc1
Pseudomonas aeruginosa [2]
  Activity: inactive
Escherichia coli [3]
  IC50: 16.5 µM

## CCCCCCC(=O)Nc1cccc(-c2cnc(N)[nH]2)c1
Pseudomonas aeruginosa [1]
  IC50: 39.4 µM
Pseudomonas aeruginosa [2]
  Activity: inactive

## Nc1ncc(-c2cccc(NC(=O)c3cc(F)cc(F)c3)c2)[nH]1
Pseudomonas aeruginosa [4]
  inhibition at 100 µM: < 5%
Pseudomonas aeruginosa [2]
  Activity: inactive
Escherichia coli [5]
  inhibition at 100 µM: 64%

## Nc1ncc(-c2ccccc2NC(=O)c2cc(F)cc(F)c2)[nH]1
Pseudomonas aeruginosa [4]
  inhibition at 100 µM: < 5%
Pseudomonas aeruginosa [2]
  Activity: inactive
Escherichia coli [5]
  inhibition at 100 µM: < 5%

## CCCCCCCCCC(=O)Nc1ccccc1-c1cnc(N)[nH]1.Cl
Pseudomonas aeruginosa [2]
  Activity: inactive
Acinetobacter baumannii [6]
  Activity: 40%
Acinetobacter baumannii [7]
  IC50: 43 µM

## CCCCCc1ccc(C(=O)Nc2ccc(-c3cnc(N)[nH]3)cc2)cc1
Pseudomonas aeruginosa [2]
  Activity: inactive
Escherichia coli [3]
  IC50: 39.4 µM

## Cl.Nc1ncc(-c2ccc(NC(=O)c3cc(F)cc(F)c3)cc2)[nH]1
Pseudomonas aeruginosa [1]
  IC50: 27.6 µM
Pseudomonas aeruginosa [2]
  Activity: inactive
Escherichia coli [3]
  IC50: 5.2 µM
Escherichia coli [8]
  Activity: Non-toxic
Escherichia coli [9]
  Activity: 51%

## Cl.Nc1ncc(-c2ccc(NC(=O)/C=C/c3ccccc3)cc2)[nH]1
Pseudomonas aeruginosa [2]
  Activity: inactive
Escherichia coli [3]
  IC50: 16.3 µM
Escherichia coli [9]
  Activity: 67%

## Nc1ncc(-c2cccc(NC(=O)C34CC5CC(CC(C5)C3)C4)c2)[nH]1
Pseudomonas aeruginosa [2]
  Activity: inactive
Escherichia coli [3]
  IC50: 43.4 µM

## Nc1ncc(-c2cccc(NC(=O)CCC3CCCC3)c2)[nH]1
Pseudomonas aeruginosa [2]
  Activity: inactive
Escherichia coli [3]
  IC50: 47 µM

## Nc1ncc(-c2ccc(-n3cc(-c4cc(F)cc(F)c4)nn3)cc2)[nH]1
Pseudomonas aeruginosa [4]
  inhibition at 100 µM: < 5%
Acinetobacter baumannii [10]
  inhibition at 100 µM: 21%
Escherichia coli [5]
  inhibition at 100 µM: 35%

Reference: ChEMBL document CHEMBL1155530, “Identification of aryl 2-aminoimidazoles as biofilm inhibitors in Gram-negative bacteria” (Bioorg Med Chem Lett, 2010)
